Measurements: ChEMBL document CHEMBL2331500, “Bioactive flavaglines and other constituents isolated from Aglaia perviridis” (J Nat Prod, 2013)

Experiments:
[1] = target: Transcription factor p65 (Homo sapiens) (UniProt Q04206); test: Inhibition of NF-kappaB p65 (unknown origin) by ELISA
[2] = Cytotoxicity against human CCD-112CoN cells; assay type: cell-based; conditions: read-out: ED50 (the source's name)
HT-29 = test: Cytotoxicity against human HT-29 cells; assay type: functional; conditions: read-out: ED50 (the source's name)
Method in brief: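 HT-29 human colon cancer cells, run by a previously described protocol on all isolates. Growth inhibition was reported as ED50, and a positive control compound was run alongside.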

Chain of Transcription factor p65 (Homo sapiens) (Q04206 whole entry): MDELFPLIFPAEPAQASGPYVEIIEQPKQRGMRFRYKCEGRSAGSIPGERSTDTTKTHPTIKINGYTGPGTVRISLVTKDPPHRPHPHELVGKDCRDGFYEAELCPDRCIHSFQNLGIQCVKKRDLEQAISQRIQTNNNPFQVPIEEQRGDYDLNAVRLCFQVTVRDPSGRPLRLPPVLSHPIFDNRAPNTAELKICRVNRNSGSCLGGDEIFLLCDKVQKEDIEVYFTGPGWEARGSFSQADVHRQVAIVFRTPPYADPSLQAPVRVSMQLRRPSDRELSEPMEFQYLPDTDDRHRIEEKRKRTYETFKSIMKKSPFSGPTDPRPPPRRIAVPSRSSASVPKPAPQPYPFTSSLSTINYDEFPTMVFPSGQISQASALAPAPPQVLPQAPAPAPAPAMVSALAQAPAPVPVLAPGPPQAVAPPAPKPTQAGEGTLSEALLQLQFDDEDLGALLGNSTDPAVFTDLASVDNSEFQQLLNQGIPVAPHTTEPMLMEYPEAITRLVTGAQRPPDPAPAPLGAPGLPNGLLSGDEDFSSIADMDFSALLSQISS

SMILES	ED50 [1] [µM]	CC50 [2] [µM]	EC50 (HT-29; Homo sapiens, HT-29) [µM]	EC50 (HT-29) [µM]
COC(=O)[C@H]1[C@@H](O)[C@@]2(O)c3c(OC)cc(OC)cc3O[C@@]2(c2ccc3c(c2)OCO3)[C@@H]1c1ccccc1	3.54	> 50	0.002	
COC(=O)[C@H]1[C@@H](OC=O)[C@@]2(O)c3c(OC)cc(OC)cc3O[C@@]2(c2ccc3c(c2)OCO3)[C@@H]1c1ccccc1		> 50	0.056	
COC(=O)[C@H]1[C@@H](O)[C@@]2(OC)c3c(OC)cc(OC)cc3O[C@@]2(c2ccc(OC)cc2)[C@@H]1c1ccccc1	> 20	> 50	4.9	
CC(C)[C@H]1CC[C@]2(C)C(=O)CCC(C=O)=C[C@H]12	0.005		> 20	
CC1=CC(=O)CC(C)(C)[C@H]1CC[C@H](O)CO	> 20		> 10	
C=C(CC[C@@H](CO)[C@H]1CC[C@@]2(C)[C@@H]3CC[C@H]4C(C)(C)[C@@H](O)CC[C@@]45C[C@@]35CC[C@]12C)C(C)C	> 20		> 10	
COc1ccc(-c2oc3cc(OC)cc(OC)c3c(=O)c2O)cc1	> 20		> 10	
COc1ccc([C@@]23Oc4cc(OC)cc(OC)c4[C@]2(OC)[C@H](O)C[C@H]3c2ccccc2)cc1	> 20		> 10	
COc1cc(OC)c2c(c1)O[C@@]1(c3ccc4c(c3)OCO4)[C@H](c3ccccc3)C[C@@H](O)[C@@]21OC	> 20	> 50	0.96	
COC(=O)[C@H]1[C@@H](O)[C@@]2(OC)c3c(OC)cc(OC)cc3O[C@@]2(c2ccc3c(c2)OCO3)[C@@H]1c1ccccc1	> 20	> 50	4.7	
COc1cc(OC)c2c(c1)O[C@@]1(c3ccc4c(c3)OCO4)[C@H](c3ccccc3)C[C@@H](O)[C@@]21O	0.33	> 50	0.0067	
COC(=O)[C@H]1[C@@H](OC=O)[C@@]2(O)c3c(OC)cc(OC)cc3O[C@@]2(c2ccc(OC)cc2)[C@@H]1c1ccccc1	> 20	> 50	0.019	
COc1ccc([C@]23Oc4cc(OC)cc(OC)c4[C@](O)(C2O)[C@@H](c2ccccc2)[C@@H]3C(=O)NCCCCNC(=O)/C(C)=C/CO)cc1 (stereo in doubt; 1) [listing 1 of 2 here]				> 10
COc1ccc([C@]23Oc4cc(OC)cc(OC)c4[C@](O)(C2O)[C@@H](c2ccccc2)[C@@H]3C(=O)NCCCCNC(=O)/C(C)=C/CO)cc1 (stereo in doubt; 1) [listing 2 of 2 here]	> 20			
COc1ccc([C@]23Oc4cc(OC)cc(OC)c4[C@](O)(C2O)[C@@H](c2ccccc2)[C@@H]3C(=O)NCCCCNC(=O)/C(C)=C/CO)cc1 (stereo in doubt; 2) [listing 1 of 2 here]		> 50		0.46
COc1ccc([C@]23Oc4cc(OC)cc(OC)c4[C@](O)(C2O)[C@@H](c2ccccc2)[C@@H]3C(=O)NCCCCNC(=O)/C(C)=C/CO)cc1 (stereo in doubt; 2) [listing 2 of 2 here]	2.4			
COC(=O)[C@H]1[C@@H](O)[C@@]2(O)c3c(OC)cc(OC)cc3O[C@@]2(c2ccc(OC)cc2)[C@@H]1c1ccccc1 [AGLAFOLIN]	> 20	> 50	0.012	
CC(C)=C[C@H](O)[C@@H](O)[C@@H](CO)[C@H]1CC[C@@]2(C)[C@@H]3CC[C@H]4C(C)(C)[C@@H](O)CC[C@@]45C[C@@]35CC[C@]12C [ARGENTEANOL]	> 20		> 10	
CC1(C)[C@H](O)CC[C@]2(C)[C@H]3CC[C@@H]4[C@@H]([C@]5(C)CCC(=O)O5)CC[C@@]4(C)[C@]3(C)CC[C@@H]12 [CABRALEAHYDROXYLACTONE]	> 20		> 10	
COc1ccc([C@@]23Oc4cc(OC)cc(OC)c4[C@]2(O)[C@H](O)[C@H](C(N)=O)[C@H]3c2ccccc2)cc1 [DIDESMETHYLROCAGLAMIDE]	> 20	> 50	0.021	
CC1=CC(O)N(CCCCNC(=O)/C=C/c2ccccc2)C1=O (configuration not stated) [GIGANTAMIDE A]	> 20		> 10	
CC(=O)O[C@H]1C(=O)[C@@]2(C)[C@H]([C@H](OC(=O)c3ccccc3)[C@]3(O)C[C@H](OC(=O)[C@H](O)[C@@H](NC(=O)c4ccccc4)c4ccccc4)C(C)=C1C3(C)C)[C@]1(OC(C)=O)CO[C@@H]1C[C@@H]2O [PACLITAXEL]		23	0.001	
CC(C)=CC(=O)[C@@H](O)[C@@H](C)[C@H]1CC[C@@]2(C)[C@@H]3CC[C@H]4C(C)(C)[C@@H](O)CC[C@@]45C[C@@]35CC[C@]12C [PERVIRIDISINOL A]	> 20		> 10	
CC(C)=C[C@H]1OC[C@@H]([C@H]2CC[C@@]3(C)[C@@H]4CC[C@H]5C(C)(C)[C@@H](O)CC[C@@]56C[C@@]46CC[C@]23C)[C@@H]1O [PERVIRIDISINOL B]	> 20		> 10	
C=C(CC[C@@H](CO)[C@H]1CC[C@@]2(C)[C@@H]3CC[C@H]4[C@H](C)[C@@H](O)CC[C@@]45C[C@@]35CC[C@]12C)C(C)C [PERVIRIDISINOL C]	> 20		> 10	
COc1ccc([C@@]23Oc4cc(OC)cc(OC)c4[C@]2(O)[C@H](O)[C@H](C(=O)N(C)C)[C@H]3c2ccccc2)cc1 [ROCAGLAMIDE]		> 50	0.005	
COc1ccc([C@@]23Oc4cc(OC)cc(OC)c4[C@]2(O)[C@H](O)C[C@H]3c2ccccc2)cc1 [ROCAGLAOL]	0.005	> 50	0.0007	
COc1cc2ccc(=O)oc2cc1O [SCOPOLETIN]	> 20		> 10	
